Experimental data taken from paper PMC9075995 (RSC Advances, 2019).
≈ marks a conversion by molar mass, not a printed value. Where two headings read alike, the source gives them in different places.

Assays:
[1] = test system: NALM-6 (leukemia lymphoblastic); settings: read-out: Cell culture IC50; NALM-6, referential compounds; cited from earlier work
[2] = test system: HL-60 (leukemia promyelocytic); settings: read-out: Cell culture IC50; HL-60, referential compounds; cited from earlier work
WM-115 (human melanoma) [3] = settings: read-out: Cell culture IC50; WM-115, referential compounds; cited from earlier work
[4] = test system: HL-60 (leukemia promyelocytic); experiment: Anticancer activity, MTT assay; format: cell-based, human; settings: for IC50: Homo sapiens, HL-60, 48 h, read-out: Cell culture IC50; for anticancer activity in words: HL-60
Method in brief: (§1)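 Human leukaemia (HL-60, NALM-6) or melanoma (WM-115) cells were exposed to the test compound for 46 h, then given MTT for a further 2 h. Fresh DMSO stocks were diluted in complete medium, with DMSO ≤0.2%. Untreated cells served as control. IC50 was taken from concentration–response curves, as mean ± SD of 4 experiments.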

P. vulgaris ATCC 8427 = experiment: MIC and MBC by broth microdilution, subculture on agar; format: cell-based, Proteus vulgaris; settings: for MBC/MFC: P. vulgaris ATCC 8427, second line per compound, subculture on agar 24 h, 37 °C; for MIC: Proteus vulgaris, ATCC8427
Method in brief: (§2)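 EUCAST broth microdilution used Mueller-Hinton broth for bacteria and phenol-red-free RPMI-1640 for Candida. Test compound ran at a final 31.2–1000 μg ml−1, from 80 mg ml−1 DMSO stocks, with DMSO ≤1.25%. […] For MBC/MFC, 10 μl from the MIC, 2× and 4× MIC wells was plated on agar for 24 h at 37 °C. Done in duplicate, 2 sets.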

E. faecalis ATCC 29212 = experiment: as above; format: cell-based, Enterococcus faecalis; settings: for MBC/MFC: second line per compound, subculture on agar 24 h, 37 °C; for MIC: Enterococcus faecalis, ATCC29212
Method in brief: as §2

[5] = test system: NALM-6 (leukemia lymphoblastic); experiment: Anticancer activity, MTT assay; format: cell-based, human; settings: for IC50: Homo sapiens, NALM-6, 48 h, read-out: Cell culture IC50; for anticancer activity in words: NALM-6
Method in brief: as §1

[6] = test system: Supercoiled plasmid pUC57 DNA; experiment: Cleavage of pUC57 DNA, agarose gel electrophoresis; format: biochemical; settings: 37 °C, 24 h, pH 7.2, gel electrophoresis
Method in brief: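 Supercoiled pUC57 plasmid (4634 bp) in 10 mM Tris–HCl/50 mM NaCl, pH 7.2, was incubated with the test compound (50, 100, 200, 300, 400 μM) at 37 °C for 24 h. Samples ran on 1% agarose at 75 V in TAE, were stained with Midori green and imaged under UV. Band intensities gave the fraction of each DNA form. Control was DNA with matching DMSO in buffer. Done in triplicate.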

[7] = test system: S. epidermidis ATCC 12228; experiment: MIC and MBC by broth microdilution, subculture on agar; format: cell-based, Staphylococcus epidermidis; settings: for MIC: Staphylococcus epidermidis, ATCC12228
Method in brief: as §2

WM-115 (human melanoma) [8] = experiment: Anticancer activity, MTT assay; format: cell-based; settings: for IC50: Homo sapiens, WM-115, 48 h, read-out: Cell culture IC50
Method in brief: as §1

S. aureus ATCC 29213 = experiment: MIC and MBC by broth microdilution, subculture on agar; format: cell-based, Staphylococcus aureus; settings: for MBC/MFC: S. aureus ATCC 29213, second line per compound, subculture on agar 24 h, 37 °C; for MIC: Staphylococcus aureus, ATCC29213
Method in brief: as §2

C. albicans ATCC 10231 = experiment: MIC and MFC by broth microdilution, subculture on agar; format: cell-based, Candida albicans; settings: for MBC/MFC: C. albicans ATCC 10231, second line per compound, subculture on agar 24 h, 37 °C; for MIC: Candida albicans, ATCC10231
Method in brief: as §2

P. aeruginosa ATCC 25619 = experiment: MIC and MBC by broth microdilution, subculture on agar; format: cell-based; settings: Pseudomonas aeruginosa, ATCC25619
Method in brief: as §2

[9] = test system: human foreskin fibroblasts HFF-1 (ATCC-SCRC-1041); experiment: Cytotoxicity on normal fibroblasts, MTT reduction assay; format: cell-based; settings: for metabolic activity higher than untreated control cells: HFF-1, low concentrations 3.9–31.2 μM
Method in brief: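 HFF-1 fibroblasts were seeded at 1 × 10^5/well in DMEM with 15% FCS and pen/strep and grown 48 h (37 °C, 5% CO2). They were exposed 24 h to the test compound (25 mM DMSO stocks; final 3.9–500 μM). Cells were washed and given MTT (1.5 mg ml−1) for 2 h. Formazan was dissolved overnight in 20% SDS in DMF/water and read at 550 nm. Viability is relative to 2% DMSO control; IC50 came from trend-line equations. Two experiments, duplicates each.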

Row | Molecule | IC50 [4] [µM] | MBC/MFC (P. vulgaris ATCC 8427) [µg/mL] | MIC (P. vulgaris ATCC 8427) [µg/mL] | MBC/MFC (E. faecalis ATCC 29212; E. faecalis ATCC 29212) [µg/mL] | MIC (E. faecalis ATCC 29212) [µg/mL] | IC50 [5] [µM] | effect on supercoiled plasmid DNA (cleavage of Form I) [6] | MIC [7] [µg/mL] | IC50 (WM-115 (human melanoma) [8]) [µM] | MBC/MFC (S. aureus ATCC 29213) [µg/mL] | MIC (S. aureus ATCC 29213) [µg/mL] | MBC/MFC (C. albicans ATCC 10231) [µg/mL] | MIC (C. albicans ATCC 10231) [µg/mL] | MIC (P. aeruginosa ATCC 25619) [µg/mL] | also measured
1 | N.N.O=C([O-])C1(C(=O)[O-])CCC1.[Pt+2] [Carboplatin] | – | – | – | – | – | – | – | – | – | – | – | – | – | – | IC50 [1]: 0.7 ± 0.2 µM; IC50 [2]: 4.3 ± 1.3 µM; IC50 (WM-115 (human melanoma) [3]): 422 ± 50.2 µM
2 | N.N.[Cl][Pt][Cl] [Cisplatin] | – | – | – | – | – | – | – | – | – | – | – | – | – | – | IC50 [1]: 0.7 ± 0.3 µM; IC50 [2]: 0.8 ± 0.1 µM; IC50 (WM-115 (human melanoma) [3]): 18.2 ± 4.3 µM
3 | Cc1cc(C)n(C(N)=S)n1 [Compound 1a, 1-[amino(thioxo)methyl]-3,5-dimethyl-1H-pyrazole] | 584 ± 84.3 | >1000 | > 1000 | >1000 | > 1000 | 569 ± 21.9 | did not affect the DNA | > 1000 | > 1000 | >1000 | > 1000 | >1000 | > 1000 | > 1000 | –
4 | CCc1cc(CC)n(C(N)=S)n1 [Compound 1b, 1-[amino(thioxo)methyl]-3,5-diethyl-1H-pyrazole] | 506 ± 47.1 | 1000 (≈ 5.46 mM) | 1000 (≈ 5.46 mM) | >1000 | > 1000 | 469 ± 44.4 | did not affect the DNA | > 1000 | 481 ± 39.4 | >1000 | 1000 (≈ 5.46 mM) | 1000 (≈ 5.46 mM) | 1000 (≈ 5.46 mM) | > 1000 | –
5 | NC(=S)n1nc(-c2ccccc2)cc1O [Compound 1c, 1-[amino(thioxo)methyl]-5-hydroxy-3-phenyl-1H-pyrazole] | 618 ± 32 | >1000 | > 1000 | >1000 | 500 (≈ 2.28 mM) | 152 ± 26.7 | – | 62.5 (≈ 0.285 mM) | 752 ± 118 | >1000 | 1000 (≈ 4.56 mM) | >1000 | > 1000 | > 1000 | –
6 | Cc1cc(O)n(C(N)=S)n1 [Compound 1d, 1-[amino(thioxo)methyl]-5-hydroxy-3-methyl-1H-pyrazole] | 779 ± 125 | >1000 | > 1000 | >1000 | 250 (≈ 1.59 mM) | 615 ± 60.9 | did not affect the DNA | 250 (≈ 1.59 mM) | 90.9 ± 10.2 | >1000 | 1000 (≈ 6.36 mM) | >1000 | > 1000 | > 1000 | –
7 | Cc1cc(C)n(C(N)=S)n1.Cc1ccc(C(C)C)cc1.[Cl][Ru][Cl] [Compound 2a] | – | >1000 | – | 125 | – | – | no influence | – | – | 125 | – | – | – | – | metabolic activity higher than untreated control cells [9]: 39–45%
8 | Cc1ccc(C(C)C)cc1.Cc1ccc(C(C)C)cc1.[Cl][Ru][Cl].[Cl][Ru][Cl] [Dimer, dichloro(p-cymene)ruthenium(II)dimer, reference compound] | – | >1000 | – | >1000 | – | – | no effect | – | – | >1000 | – | >1000 | – | – | anticancer activity in words [4]: inactive; anticancer activity in words [5]: inactive; anticancer activity in words (WM-115 (human melanoma) [8]; WM-115): inactive
9 | [(η^6-p-cymene)Ru(1-[amino(thioxo)methyl]-3,5-diethyl-1H-pyrazole)Cl2 [Compound 2b] | – | >1000 | – | 62.5 | – | – | cleavage the DNA Form I into Form II and Form III | – | – | 125 | – | – | – | – | metabolic activity higher than untreated control cells [9]: 39–45%
10 | [(η^6-p-cymene)Ru(1-[amino(thioxo)methyl]-5-hydroxy-3-methyl-1H-pyrazole) Cl2 [Compound 2d] | – | 1000 | – | 1000 | – | – | cleavage the DNA Form I into Form II and Form III | – | – | 500 | – | >1000 | – | – | anticancer activity in words [4]: inactive; anticancer activity in words [5]: inactive; activity stronger than cisplatin (fold, from IC50 values) (WM-115 (human melanoma) [8]; WM-115): above 2 fold; viability of HFF-1 cells ([9]; HFF-1, 24 h, over tested range 3.9–500 μM): ≥ 80%
11 | [(η^6-p-cymene)Ru(1-[amino(thioxo)methyl]-5-hydroxy-3-phenyl-1H-pyrazole)Cl2 [Compound 2c] | – | >1000 | – | <31.2 | – | – | no influence | – | – | 62.5 | – | >1000 | – | – | activity (MIC) stronger than ligand 1c (E. faecalis ATCC 29212; E. faecalis ATCC 29212): > 16 fold; activity (MIC) stronger than ligand 1c ([7]; S. epidermidis ATCC 12228): more than 2 fold
